Measurements from ChEMBL document CHEMBL1800061 (J Med Chem, 2010).
Active and inactive are the calls of the source. The rule behind the calls is not given here.

Key:
[1] = molecular target: MAP kinase-activated protein kinase 5 (Homo sapiens) (UniProt Q8IW41); assay: Inhibition of PRAK assessed as residual enzyme activity at 10 uM
[2] = molecular target: Protein kinase C zeta type (Homo sapiens) (UniProt Q05513); assay: Inhibition of PKCzeta assessed as residual enzyme activity at 10 uM
[3] = molecular target: Cyclin-dependent kinase 6 (Homo sapiens) (UniProt Q00534); assay: Inhibition of CDK6-mediated phosphorylation of RB protein in human HCT116 cells after 4 hrs by immunoblotting analysis; format: cell-based; details: HCT-116
How it was run: (§1)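 HCT116 colon cancer cells were kept in DMEM with 10% FCS. Cells (8×10^5) were plated, dosed 24 h later, and exposed for 4 or 24 h. Whole-cell lysates were made in RIPA buffer with phosphatase and protease inhibitor cocktails and normalised by BCA protein assay. They were immunoblotted for phospho-sites, total proteins and cyclins.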

[4] = tested on: MDA-MB-231; assay: Antiproliferative activity against human MDA-MB-231 cells after 72 hrs by sulforhodamine B assay; format: functional; details: MDA-MB-231, 72 h
How it was run: (§2)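 Cell lines were grown in DMEM with 10% FCS and treated with increasing concentrations for 72 h. Growth was read by sulforhodamine B staining and GI50 was derived. Values are means of at least three replicates with SD.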

[5] = tested on: HCT-116; assay: Induction of apoptosis in human HCT116 cells assessed as increase in sub-G1 population at 1 to 10 umol/L after 24 hrs by […] staining based flow cytometric analysis; format: functional, cell-based
[6] = tested on: HCT-116; assay: Antiproliferative activity against human HCT116 cells after 72 hrs by sulforhodamine B assay; format: functional; details: HCT-116, 72 h; how it was run: as §2
[7] = molecular target: Cyclin-dependent kinase 4 (Homo sapiens) (UniProt P11802); assay: Inhibition of CDK4-mediated phosphorylation of […] in human HCT116 cells after 4 hrs by immunoblotting analysis; format: cell-based; details: HCT-116; how it was run: as §1
[8] = tested on: MCF7; assay: Antitumor activity against human MCF7 cells xenografted in nude BALB/c mouse assessed as decrease in tumor volume at 5 mg/kg, ip bid for 14 days relative to control on day 1; format: functional; details: route intraperitoneal
How it was run: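 Randomised nude mice bearing MCF-7 tumours were injected intraperitoneally twice daily with 5 or 10 mg/kg (10 or 20 mg/kg/day) for 14 days. The control group received vehicle. Tumour volume was expressed relative to each animal's own day 1 volume.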

[9] = tested on: Mus musculus; assay: Inhibition of cyclin-dependent kinase substrate RB phosphorylation in nude BALB/c mouse PBMC at 75 to 100 mg/kg, po measured after 24 hrs by immunostaining and flow cytometric analysis; format: organism-based; parameters: dose 75-100 mg/kg, route oral; details: in vivo
How it was run: (§3)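 Seven-week-old female nu/nu-BALB/c nude mice got a single oral gavage (vehicle 28% PEG300/5% dimethylacetamide/10% HPB cyclodextrin in water). Blood was taken by cardiac puncture at 6 h or 24 h, red cells were lysed, and PBMC were fixed and permeabilized. Cells were stained with Rb, Rb pThr821, PolII or PolII pSer2 antibodies plus an Alexa488 secondary, then read by flow cytometry; n=4 (n=3 at 100 mg/kg).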

[10] = tested on: Mus musculus; assay: Inhibition of cyclin-dependent kinase substrate RB phosphorylation at Ser807/811 in HCT116 xenografted nude BALB/c mouse at 25 mg/kg/day, po measured after 14 days by immunostaining and […] relative to control; format: organism-based; parameters: route oral; details: in vivo, 336 h
How it was run: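 HCT116 cells (5 × 10^6) were injected subcutaneously into the flank of female nu/nu-BALB/c nude mice. Mice were randomized at 100-200 mm3 and dosed daily by oral gavage for 14 days (vehicle 28% PEG300/5% dimethylacetamide/10% HPB cyclodextrin in water). Tumors were formalin-fixed and paraffin-embedded for Rb pSer807/811 or pThr821 immunohistochemistry (citrate pH 6.0 microwave retrieval), scoring >1000 cells per section. Student's t test.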

[11] = tested on: Mus musculus; assay: Inhibition of cyclin-dependent kinase substrate RB phosphorylation at Thr 821 in nude BALB/c mouse PBMC at 50 mg/kg, po measured after 24 hrs by immunostaining and flow cytometric analysis; format: functional, organism-based; parameters: dose 50 mg/kg; how it was run: as §3
[12] = tested on: Mus musculus; assay: Toxicity in nude BALB/c mouse assessed as adverse effect on weight at 10 mg/kg, ip bid for 14 days; format: organism-based; parameters: dose 10 mg/kg, route intraperitoneal; details: in vivo, 336 h
How it was run: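 Nude mice bearing MCF-7 tumors, randomized, given ip injections twice daily with vehicle or 5 or 10 mg/kg (10 or 20 mg/kg/day) for 14 days. Body weights were followed over the study; n=8–11 per group.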

[13] = molecular target: Insulin receptor (Homo sapiens) (UniProt P06213); assay: Inhibition of Histidine tagged-IR assessed as residual enzyme activity at 10 uM
[14] = molecular target: Dual specificity tyrosine-phosphorylation-regulated kinase 1A (Homo sapiens, UniProt Q13627); details: 0.1 uM
[15] = Elimination half life in mouse at 10 mg/kg, ip; format: ADME, organism-based; parameters: dose 10 mg/kg, route intraperitoneal; details: in vivo, read-out: beta t1/2
How it was run: (§4)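 Mice given 10 mg/kg by the ip, iv or oral route. Plasma levels were measured at 8 time points, with 3 animals per route for po and iv. Parameters came from a noncompartmental model. AUCINF was extrapolated to infinity, and bioavailability was calculated from AUCINF. The terminal slope used 3 points.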

[16] = molecular target: Insulin receptor-related protein (Homo sapiens, UniProt P14616); assay: Inhibition of IRR
[17] = molecular target: Calcium/calmodulin-dependent protein kinase kinase 2 (Homo sapiens, UniProt Q96RR4); assay: Inhibition of CAMKKbeta assessed as residual enzyme activity at 10 uM
[18] = molecular target: Cyclin-dependent kinase 1 (Homo sapiens) (UniProt P06493); assay: Inhibition of CDK1-mediated phosphorylation of RB protein in human HCT116 cells after 4 hrs by immunoblotting analysis; format: cell-based; details: HCT-116; how it was run: as §1
[19] = tested on: Mus musculus; assay: AUC (0 to infinity) in mouse at 10 mg/kg, po; format: ADME, organism-based, Plasma; parameters: time infinity, dose 10 mg/kg, route oral; details: in vivo; how it was run: as §4
[20] = molecular target: Mitogen-activated protein kinase 3 (Homo sapiens, UniProt P27361); assay: Inhibition of ERK1 assessed as residual enzyme activity at 10 uM
[21] = Cmax in mouse at 10 mg/kg, ip; format: ADME, organism-based; parameters: dose 10 mg/kg, route intraperitoneal; details: in vivo; how it was run: as §4
[22] = molecular target: Serine/threonine-protein kinase D1 (Homo sapiens) (UniProt Q15139); assay: Inhibition of PKD1 assessed as residual enzyme activity at 10 uM
[23] = molecular target: Serine/threonine-protein kinase TBK1 (Homo sapiens) (UniProt Q9UHD2); assay: Inhibition of TBK1 assessed as residual enzyme activity at 10 uM
[24] = molecular target: Cyclin-dependent kinase 6 (Homo sapiens) (UniProt Q00534); assay: Inhibition of CDK6-mediated phosphorylation of RNA pol3 in human HCT116 cells after 4 hrs by immunoblotting analysis; format: cell-based; details: HCT-116; how it was run: as §1
[25] = molecular target: Serine/threonine-protein kinase PAK 5 (Homo sapiens) (UniProt Q9P286); assay: Inhibition of PAK5 assessed as residual enzyme activity at 10 uM
[26] = molecular target: Cyclin-dependent kinase 4/cyclin D1 (Homo sapiens, UniProt P11802); assay: Inhibition of CDK4/cyclinD1 assessed as amount of ATP […] by luciferase activity based PKLight assay; format: protein-complex assay
How it was run: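 Purified recombinant CDK4/cycD1, CDK6/CycD1, CDK7/CycH/MAT1 or CDK9/CycT run with the supplier's substrate peptides under the manufacturer's protocol. Inhibition was read as ATP left at the end of the reaction, measured by luciferase luminescence (PKLight).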

[27] = molecular target: Cyclin-dependent kinase 9 (Homo sapiens) (UniProt P50750); assay: Inhibition of CDK9-mediated phosphorylation at Ser2 in C-terminal domain of RNA polymerase 2 in human HCT116 cells after 4 hrs by immunoblotting analysis; format: cell-based; details: HCT-116; how it was run: as §1
Cyclin-dependent kinase 9 (Homo sapiens), sequence (P50750 whole entry, the tested form may be a part): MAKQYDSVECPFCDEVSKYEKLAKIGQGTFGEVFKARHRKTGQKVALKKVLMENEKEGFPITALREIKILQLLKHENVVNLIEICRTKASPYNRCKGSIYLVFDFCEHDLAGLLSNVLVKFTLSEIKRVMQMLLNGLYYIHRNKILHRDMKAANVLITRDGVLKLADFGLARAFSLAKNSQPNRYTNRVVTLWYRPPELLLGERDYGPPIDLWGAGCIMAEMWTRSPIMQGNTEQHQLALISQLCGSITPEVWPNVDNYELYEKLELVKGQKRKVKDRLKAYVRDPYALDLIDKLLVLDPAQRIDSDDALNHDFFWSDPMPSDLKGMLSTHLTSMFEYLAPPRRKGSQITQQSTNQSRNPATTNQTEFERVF

Cyclin-dependent kinase 6 (Homo sapiens), sequence (Q00534 whole entry): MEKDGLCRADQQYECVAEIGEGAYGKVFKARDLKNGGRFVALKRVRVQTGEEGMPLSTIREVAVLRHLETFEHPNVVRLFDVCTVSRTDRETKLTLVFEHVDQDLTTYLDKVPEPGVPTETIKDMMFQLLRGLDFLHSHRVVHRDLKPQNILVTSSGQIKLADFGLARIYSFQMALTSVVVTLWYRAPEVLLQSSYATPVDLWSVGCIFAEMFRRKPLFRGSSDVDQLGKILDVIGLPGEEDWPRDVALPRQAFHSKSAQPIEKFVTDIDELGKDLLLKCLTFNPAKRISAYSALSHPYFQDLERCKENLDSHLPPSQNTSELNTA
Protein kinase C zeta type (Homo sapiens), sequence (Q05513 whole entry): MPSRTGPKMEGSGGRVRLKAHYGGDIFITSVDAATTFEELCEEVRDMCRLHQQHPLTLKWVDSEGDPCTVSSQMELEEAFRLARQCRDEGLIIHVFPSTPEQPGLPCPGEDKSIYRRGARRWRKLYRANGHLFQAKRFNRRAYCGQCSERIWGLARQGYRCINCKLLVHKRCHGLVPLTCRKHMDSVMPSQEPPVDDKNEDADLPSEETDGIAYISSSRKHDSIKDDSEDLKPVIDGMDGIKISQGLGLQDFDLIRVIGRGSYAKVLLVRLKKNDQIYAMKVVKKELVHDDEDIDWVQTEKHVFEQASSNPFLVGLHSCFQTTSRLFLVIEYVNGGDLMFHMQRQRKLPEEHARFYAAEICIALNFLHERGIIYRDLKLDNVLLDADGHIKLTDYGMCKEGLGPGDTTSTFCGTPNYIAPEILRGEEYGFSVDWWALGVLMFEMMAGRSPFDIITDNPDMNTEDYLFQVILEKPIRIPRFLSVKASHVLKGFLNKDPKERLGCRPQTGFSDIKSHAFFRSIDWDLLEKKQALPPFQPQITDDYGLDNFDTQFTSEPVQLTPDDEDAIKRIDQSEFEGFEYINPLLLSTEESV
Serine/threonine-protein kinase TBK1 (Homo sapiens), sequence (Q9UHD2 whole entry): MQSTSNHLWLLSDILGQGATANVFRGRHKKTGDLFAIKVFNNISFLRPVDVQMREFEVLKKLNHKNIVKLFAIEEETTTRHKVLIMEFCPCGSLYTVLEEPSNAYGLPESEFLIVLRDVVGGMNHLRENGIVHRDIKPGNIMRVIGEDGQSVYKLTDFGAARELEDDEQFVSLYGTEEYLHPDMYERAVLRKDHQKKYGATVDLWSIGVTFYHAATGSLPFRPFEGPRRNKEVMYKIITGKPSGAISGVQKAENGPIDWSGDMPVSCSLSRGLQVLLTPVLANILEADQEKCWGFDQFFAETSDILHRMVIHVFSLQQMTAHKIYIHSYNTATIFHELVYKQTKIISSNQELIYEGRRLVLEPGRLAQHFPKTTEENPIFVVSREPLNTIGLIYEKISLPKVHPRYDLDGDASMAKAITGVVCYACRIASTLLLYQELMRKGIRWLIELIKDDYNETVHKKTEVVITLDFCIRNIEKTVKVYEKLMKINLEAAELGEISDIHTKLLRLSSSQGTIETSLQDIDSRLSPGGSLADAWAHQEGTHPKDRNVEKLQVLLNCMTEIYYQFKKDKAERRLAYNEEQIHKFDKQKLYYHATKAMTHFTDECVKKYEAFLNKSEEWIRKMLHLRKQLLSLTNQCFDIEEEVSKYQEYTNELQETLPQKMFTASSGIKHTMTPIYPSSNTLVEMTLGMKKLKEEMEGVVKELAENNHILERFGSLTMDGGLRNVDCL
Serine/threonine-protein kinase PAK 5 (Homo sapiens), sequence (Q9P286 whole entry, looked up): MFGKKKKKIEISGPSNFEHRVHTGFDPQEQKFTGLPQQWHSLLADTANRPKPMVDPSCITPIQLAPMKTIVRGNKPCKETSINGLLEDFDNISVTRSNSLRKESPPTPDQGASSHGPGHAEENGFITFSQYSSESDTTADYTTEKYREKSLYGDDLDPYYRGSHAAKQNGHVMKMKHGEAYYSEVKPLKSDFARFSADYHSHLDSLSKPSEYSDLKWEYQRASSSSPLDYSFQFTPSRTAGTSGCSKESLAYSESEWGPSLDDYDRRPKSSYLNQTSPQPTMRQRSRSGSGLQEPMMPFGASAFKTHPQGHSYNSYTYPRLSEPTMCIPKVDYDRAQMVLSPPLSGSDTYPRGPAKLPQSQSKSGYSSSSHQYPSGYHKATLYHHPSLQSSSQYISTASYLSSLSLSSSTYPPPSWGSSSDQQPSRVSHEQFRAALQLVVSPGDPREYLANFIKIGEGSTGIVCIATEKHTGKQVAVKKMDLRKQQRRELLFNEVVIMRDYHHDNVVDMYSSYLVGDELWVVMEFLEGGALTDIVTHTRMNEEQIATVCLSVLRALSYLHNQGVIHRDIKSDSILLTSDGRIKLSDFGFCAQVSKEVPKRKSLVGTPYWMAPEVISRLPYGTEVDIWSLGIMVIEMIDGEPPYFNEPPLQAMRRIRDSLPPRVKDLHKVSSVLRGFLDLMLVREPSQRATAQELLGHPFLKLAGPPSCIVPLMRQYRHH
Cyclin-dependent kinase 1 (Homo sapiens), sequence (P06493 whole entry, looked up): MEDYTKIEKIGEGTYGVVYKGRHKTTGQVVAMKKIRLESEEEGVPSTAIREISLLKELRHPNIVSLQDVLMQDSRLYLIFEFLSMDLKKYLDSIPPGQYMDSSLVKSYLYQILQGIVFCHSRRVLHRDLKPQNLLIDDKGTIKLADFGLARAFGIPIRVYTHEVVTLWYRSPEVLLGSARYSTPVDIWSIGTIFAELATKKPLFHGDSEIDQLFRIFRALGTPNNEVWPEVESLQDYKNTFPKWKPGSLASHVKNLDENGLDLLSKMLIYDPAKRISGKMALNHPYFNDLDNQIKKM
Serine/threonine-protein kinase D1 (Homo sapiens), sequence (Q15139 whole entry): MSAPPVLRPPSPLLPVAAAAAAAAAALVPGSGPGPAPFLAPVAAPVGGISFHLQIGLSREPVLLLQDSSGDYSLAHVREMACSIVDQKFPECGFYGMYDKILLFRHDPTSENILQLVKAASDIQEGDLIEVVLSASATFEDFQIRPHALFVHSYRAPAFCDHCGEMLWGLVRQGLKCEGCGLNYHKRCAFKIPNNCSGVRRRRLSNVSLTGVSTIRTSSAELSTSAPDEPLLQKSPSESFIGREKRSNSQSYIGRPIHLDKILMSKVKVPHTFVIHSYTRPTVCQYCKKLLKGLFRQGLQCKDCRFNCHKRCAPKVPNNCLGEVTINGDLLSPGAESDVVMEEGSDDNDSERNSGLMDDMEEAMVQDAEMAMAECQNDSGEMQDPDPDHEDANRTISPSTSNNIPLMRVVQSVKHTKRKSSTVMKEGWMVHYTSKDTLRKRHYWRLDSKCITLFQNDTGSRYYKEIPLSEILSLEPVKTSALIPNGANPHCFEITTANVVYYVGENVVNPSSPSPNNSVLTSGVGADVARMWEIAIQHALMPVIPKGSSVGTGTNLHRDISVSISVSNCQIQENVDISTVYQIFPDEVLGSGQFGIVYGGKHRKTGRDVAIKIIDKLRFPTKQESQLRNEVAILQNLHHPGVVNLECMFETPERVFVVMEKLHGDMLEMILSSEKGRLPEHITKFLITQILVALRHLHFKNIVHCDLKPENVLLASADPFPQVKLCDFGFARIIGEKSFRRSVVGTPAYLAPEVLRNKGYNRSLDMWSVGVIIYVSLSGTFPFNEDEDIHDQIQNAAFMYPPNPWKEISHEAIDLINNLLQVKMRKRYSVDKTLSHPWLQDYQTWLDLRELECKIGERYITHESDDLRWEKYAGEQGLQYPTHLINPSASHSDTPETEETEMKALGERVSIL
Mitogen-activated protein kinase 3, sequence (P27361 whole entry): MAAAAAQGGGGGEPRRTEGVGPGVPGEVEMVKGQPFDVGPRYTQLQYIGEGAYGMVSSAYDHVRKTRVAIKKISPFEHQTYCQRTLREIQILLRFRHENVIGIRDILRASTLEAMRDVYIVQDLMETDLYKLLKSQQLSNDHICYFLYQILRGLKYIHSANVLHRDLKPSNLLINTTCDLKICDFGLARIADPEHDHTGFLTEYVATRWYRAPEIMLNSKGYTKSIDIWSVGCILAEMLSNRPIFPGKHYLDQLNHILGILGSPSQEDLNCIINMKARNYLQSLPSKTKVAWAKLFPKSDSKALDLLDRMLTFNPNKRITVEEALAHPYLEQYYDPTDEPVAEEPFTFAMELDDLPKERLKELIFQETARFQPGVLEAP
MAP kinase-activated protein kinase 5 (Homo sapiens), sequence (Q8IW41 whole entry): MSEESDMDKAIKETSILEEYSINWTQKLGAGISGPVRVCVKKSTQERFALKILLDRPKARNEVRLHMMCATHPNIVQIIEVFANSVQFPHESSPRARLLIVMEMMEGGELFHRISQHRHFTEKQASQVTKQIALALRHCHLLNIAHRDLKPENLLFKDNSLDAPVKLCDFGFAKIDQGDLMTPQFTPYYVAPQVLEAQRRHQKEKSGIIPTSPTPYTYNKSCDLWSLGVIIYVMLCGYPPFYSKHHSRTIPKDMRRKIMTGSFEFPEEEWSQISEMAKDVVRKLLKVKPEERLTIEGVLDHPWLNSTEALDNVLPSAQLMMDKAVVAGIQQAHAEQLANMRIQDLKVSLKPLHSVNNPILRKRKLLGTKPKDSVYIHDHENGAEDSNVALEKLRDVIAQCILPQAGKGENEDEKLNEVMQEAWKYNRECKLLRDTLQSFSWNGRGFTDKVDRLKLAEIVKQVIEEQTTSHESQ

Structure (SMILES): CC(C)c1cnn2c(NCc3ccccc3)cc(N[C@@H](CO)[C@H](O)CO)nc12
- Activity [1]: 97%
- Activity [2]: 64%
- inhibition [3]: inactive
- GI50 [4]: 0.3 µM
- Activity [5]: Active
- GI50 [6]: 0.1 µM
- inhibition [7]: inactive
- inhibition in vivo at 5 mg/kg [8]: 30%
- inhibition (INH) [9]: Not Active
- inhibition (INH) [10]: Active
- inhibition [11]: inactive
- Activity [12]: Non-toxic
- Activity [13]: 70%
- inhibition [14]: < 50%
- half-life [15]: 2.45 h
- IC50 [16]: 1.8 µM
- Activity [17]: 23%
- inhibition [18]: inactive
- AUC [19]: 32.1 µg·h/mL
- Activity [20]: 42%
- Cmax [21]: 5.6 µg/mL
- Activity [22]: 97%
- Activity [23]: 87%
- inhibition [24]: inactive
- Activity [25]: 65%
- IC50 [26]: 20 µM
- inhibition [27]: Active
